The source made the active and inactive calls. The rule behind the calls is not given here.
Tests used:
[1] = test system: Jurkat; assay: Inhibition of TNF-alpha-induced necroptosis in FADD-deficient human Jurkat T cells after 24 hrs; assay type: functional, cell-based
How it was run: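 FADD-deficient human Jurkat T cells at 5×10^5 cells/mL, 24 h at 37 °C, 5% CO2, with 10 ng/mL human TNF-α plus compound at eleven concentrations (0.030–100 μM), each in duplicate. DMSO stocks diluted in DMSO; final DMSO 0.5%. Viability by luminescent ATP assay (CellTiter-Glo), expressed as signal with TNF-α plus compound over signal with compound alone. EC50 from the dose series.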

[2] = test system: L929; assay: Inhibition of TNF-alpha-induced necroptosis in […] assessed as cell viability at 30 uM after 24 hrs by ATP-based assessement method; assay type: functional
How it was run: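 L929 cells given 10 ng/mL human TNF-α for 24 h with compound at 30 μM. ATP-based viability, normalized to compound-only cells without stimulus (100%). N = 2, standard deviation.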

[3] = test system: L929; assay: Inhibition of zVAD-induced necroptosis in […] assessed as cell viability at 30 uM after 24 hrs by ATP-based assessement method; assay type: functional
How it was run: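 L929 cells treated 24 h with 100 μM zVAD.fmk as the necroptotic stimulus, compound at 30 μM. ATP-based viability, normalized to compound-only cells without stimulus (100%). N = 2, standard deviation.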

[4] = test system: Jurkat; assay: Inhibition of TNF-alpha-induced necroptosis in FADD-deficient human Jurkat T cells assessed as cell viability at 30 uM after 24 hrs by ATP-based assessement method; assay type: functional
How it was run: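 FADD-deficient Jurkat cells exposed 24 h to 10 ng/mL human TNF-α with compound at 30 μM. Viability by ATP-based luminescence, normalized to cells given compound without the necroptotic stimulus (set as 100%). N = 2, standard deviation.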

[5] = test system: Fibroblast; assay: Inhibition of TNFalpha and zVAD-induced necroptosis in SV40-transformed mouse adult lung fibroblasts assessed as cell viability at 30 uM after 24 hrs by ATP-based assessement method; assay type: functional
How it was run: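 SV40-transformed mouse adult lung fibroblasts stimulated 24 h with 10 ng/mL human TNF-α plus 100 μM zVAD.fmk, compound at 30 μM. ATP-based viability, normalized to compound-treated cells without stimulus (100%). N = 2, standard deviation.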

SMILES	EC50 [1]	also measured
O=C(NCc1c(Cl)cccc1Oc1ccccc1)c1snnc1C1CC1	> 100 µM	–
N#Cc1cccc(Cl)c1CNC(=O)c1snnc1C1CC1	> 100 µM	–
O=C(NC(c1ccccc1)c1c(F)cccc1Cl)c1snnc1C1CC1 (stereo not given)	> 100 µM	–
COc1ccc([C@H]2C3CCc4ccc(OC)cc4C3=NN2C(C)=O)cc1 (stereo not given in full)	–	Activity [2]: Active; Activity [3]: inactive; Activity [4]: Active
O=C(NCc1c(F)cccc1Cl)c1sccc1C1CC1	5.1 µM	–
CN1C(=O)N[C@H](Cc2c[nH]c3c(Cl)cccc23)C1=O	–	Activity [2]: Active; Activity [3]: Active; Activity [4]: Active; Activity [5]: Active
O=C(NCCc1c(F)cccc1Cl)c1snnc1C1CC1	27 µM	–
Cc1ncsc1C(=O)NCc1c(F)cccc1Cl	20 µM	–
Cc1ccsc1C(=O)NC(C)c1c(F)cccc1Cl (stereo not given)	3.9 µM	–
Fc1cccc(Cl)c1CNCc1snnc1C1CC1	> 100 µM	–
Cc1ccsc1C(=O)NCc1c(F)cccc1Cl	7 µM	–
Cc1nc(-c2ccc(Cl)cc2)sc1C(=O)NCc1c(F)cccc1Cl	> 100 µM	–
O=C(NCc1c(F)cccc1Cl)c1cccs1	9.4 µM	–
O=C(NCc1c(Cl)cccc1Cl)c1snnc1C1CC1	6 µM	–
Cc1ccoc1C(=O)NCc1c(F)cccc1Cl	13 µM	–
O=C(NCc1c(F)ccc(F)c1Cl)c1snnc1C1CC1	0.52 µM	–
Cc1ccc(C(=O)NCc2c(F)cccc2Cl)s1	3.9 µM	–
O=C(NCc1cccc2ccccc12)c1snnc1C1CC1	> 100 µM	–
O=C(NCc1ccccc1F)c1snnc1C1CC1	1.5 µM	–

SMILES	EC50 [1]	also measured
Cc1nnsc1C(=O)NCc1c(F)cccc1F	3.5 µM	–
O=C(NCc1c(F)cccc1Cl)c1snnc1C1CCCC1	1.9 µM	–
CC(NC(=O)c1snnc1C1CC1)c1c(F)cccc1Cl (stereo not given)	0.4 µM	–
CC(C)c1nnsc1C(=O)NCc1c(F)cccc1Cl	0.58 µM	–
CN(Cc1c(F)cccc1Cl)C(=O)c1snnc1C1CC1	16 µM	–
O=C(NCc1c(F)ccc(Cl)c1F)c1snnc1C1CC1	0.18 µM	–
CCOc1ccsc1C(=O)NCc1c(F)cccc1Cl	> 100 µM	–
O=C(NCc1c(F)cccc1Cl)c1snnc1C1CCC1	0.6 µM	–
Cc1c(C#N)csc1C(=O)NCc1c(F)cccc1Cl	1.2 µM	–
Cc1nnccc1C(=O)NCc1c(F)cccc1Cl	> 100 µM	–
Cc1csc(C(=O)NCc2c(F)cccc2Cl)c1Cl	3.9 µM	–
CC(C)(C)c1nnsc1C(=O)NCc1c(F)cccc1Cl	18 µM	–
COc1ccccc1CNC(=O)c1snnc1C	> 100 µM	–
O=C(NCc1c(F)cccc1Cl)c1sccc1Cl	9.6 µM	–
O=C(NCc1ncccc1F)c1snnc1C1CC1	9.6 µM	–
Cc1ncoc1C(=O)NCc1c(F)cccc1Cl	> 100 µM	–
O=C(NCc1c(F)cccc1C(F)(F)F)c1snnc1C1CC1	> 100 µM	–
C[C@@H](NC(=O)c1snnc1C1CC1)c1c(F)cccc1Cl	> 100 µM	–
C[C@H](NC(=O)c1snnc1C1CC1)c1c(F)cccc1Cl	0.28 µM	Activity [2]: Active; Activity [3]: inactive; Activity [4]: Active; Activity [5]: Active

SMILES	EC50 [1]	also measured
CCCc1nnsc1C(=O)NCc1c(F)cccc1Cl	4.1 µM	–
O=C(NCc1c(F)cccc1Cl)c1snnc1C1CCCCC1	6 µM	–
Cc1cccc(Cl)c1CNC(=O)c1snnc1C1CC1	10 µM	–
Cc1nnsc1C(=O)N(C)Cc1c(F)cccc1Cl	11 µM	–
Cc1c(S(=O)(=O)c2ccc(Cl)cc2)csc1C(=O)NCc1c(F)cccc1Cl	> 100 µM	–
O=C(NCc1c(F)cccc1F)c1snnc1C1CC1	1.5 µM	–
CC(C)(NC(=O)c1snnc1C1CC1)c1c(F)cccc1Cl	> 100 µM	–
Cc1ccccc1CNC(=O)c1snnc1C	27 µM	–
O=C(Nc1c(F)cccc1F)c1snnc1C1CC1	> 100 µM	–
CCCCC(NC(=O)c1snnc1C1CC1)c1c(F)cccc1Cl (stereo not given)	> 100 µM	–
O=C(NCc1c(F)cccc1Cl)c1snnc1-c1ccccc1	> 100 µM	–
Cc1csc(C(=O)NCc2c(F)cccc2Cl)c1	3.7 µM	–
Cc1c(Br)csc1C(=O)NCc1c(F)cccc1Cl	1.3 µM	–
Cc1nnsc1C(=O)NCc1c(F)cccc1Cl	1 µM	–
O=C(NCc1ccccn1)c1snnc1C1CC1	40 µM	–
O=C(NC(=O)c1c(F)cccc1Cl)c1snnc1C1CC1	> 100 µM	–
O=C(NCc1c(F)cccc1Cl)c1snnc1C1CC1	0.5 µM	–
Cc1nc(C)c(C(=O)NCc2c(F)cccc2Cl)s1	> 100 µM	–

Reference: ChEMBL document CHEMBL1140581, “Structure-activity relationship study of [1,2,3]thiadiazole necroptosis inhibitors” (Bioorg Med Chem Lett, 2007)
